ChEMBL document CHEMBL4265871, “Novel alkylated azoles as potent antifungals” (Eur J Med Chem, 2017)
In brackets after ≈: the same amount, converted by molar mass.

What was measured:
Candida albicans [1] = assay: Antifungal activity against ITC and FLC-resistant Candida albicans ATCC MYA-90819 incubated for 48 hrs by modified CLSI M27-A3 protocol based method; assay type: functional; conditions: ATCC MYA-90819, 48 h
Candida albicans [2] = assay: Antifungal activity against ITC and FLC-susceptible Candida albicans ATCC MYA-2310 incubated for 48 hrs by modified CLSI M27-A3 protocol based method; assay type: functional; conditions: ATCC MYA-2310, 48 h
Candida albicans [3] = assay: Antifungal activity against ITC and FLC-resistant Candida albicans ATCC MYA-1003 incubated for 48 hrs by modified CLSI M27-A3 protocol based method; assay type: functional; conditions: ATCC MYA-1003, 48 h
In short: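 Because these Candida strains show trailing growth, MIC-2 was read, meaning 50% growth inhibition. Caspofungin and voriconazole were tested here; other controls came from earlier work.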

Nakaseomyces glabratus = assay: Antifungal activity against Candida glabrata ATCC 2001 incubated for 48 hrs by modified CLSI M27-A3 protocol based method; assay type: functional; conditions: ATCC 2001, 48 h
Pichia kudriavzevii = assay: Antifungal activity against Candida krusei ATCC 6258 incubated for 48 hrs by modified CLSI M27-A3 protocol based method; assay type: functional; conditions: ATCC 6258, 48 h, read-out: MIC100
In short: (§1)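 For C. albicans ATCC 10231, C. krusei ATCC 6258 and C. parapsilosis ATCC 22019, MIC-0 was read, meaning complete growth inhibition. For azole controls, MIC-2 (50% growth inhibition) was reported instead. Caspofungin and voriconazole were tested here; other controls came from earlier work.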

Candida parapsilosis = assay: Antifungal activity against Candida parapsilosis ATCC 22019 incubated for 48 hrs by modified CLSI M27-A3 protocol based method; assay type: functional; conditions: Lodderomyces parapsilosis, ATCC 22019, 48 h; read-out: MIC100; in short: as §1
Aspergillus flavus = assay: Antifungal activity against Aspergillus flavus ATCC MYA-3631 incubated for 48 hrs by CLSI M38-A2 protocol based method; assay type: functional; conditions: ATCC MYA-3631, 48 h, read-out: MIC100
Aspergillus nidulans = assay: Antifungal activity against Aspergillus nidulans ATCC 38163 incubated for 48 hrs by CLSI M38-A2 protocol based method; assay type: functional; conditions: ATCC 38163, 48 h, read-out: MIC100
[4] = Toxicity in human A549 cells assessed as reduction in cell viability incubated for 24 hrs by resazurin dye based assay
In short: (§2)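 Toxicity tested in the nucleated lines A549 and BEAS-2B to give EC50 values. Selectivity index is EC50 against the mammalian line divided by the MIC against a given fungal strain.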

[5] = Toxicity in human BEAS2B cells assessed as reduction in cell viability incubated for 24 hrs by resazurin dye based assay; conditions: BEAS-2B cells; in short: as §2
[6] = Hemolytic activity in mouse erythrocytes assessed as hemolysis level at 1.95 ug/ml incubated for 1 hr at 37 degC; assay type: ADME, cell-based, Erythrocyte; conditions: read-out: Activity
In short: (§3)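 Mouse erythrocytes incubated 1 h at 37 °C with test agents over 1.95 to 125 µg/mL. Percent lysis is read for each concentration.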

[7] = Hemolytic activity in mouse erythrocytes assessed as hemolysis level at 7.8 ug/ml incubated for 1 hr at 37 degC; assay type: ADME, cell-based, Erythrocyte; conditions: read-out: Activity; in short: as §3
[8] = Hemolytic activity in mouse erythrocytes assessed as hemolysis level at 15.6 ug/ml incubated for 1 hr at 37 degC; assay type: ADME, cell-based, Erythrocyte; conditions: read-out: Activity; in short: as §3
[9] = Hemolytic activity in mouse erythrocytes assessed as hemolysis level at 125 ug/ml incubated for 1 hr at 37 degC; assay type: ADME, cell-based, Erythrocyte; conditions: read-out: Activity; in short: as §3
[10] = Selectivity index, ratio of EC50 for toxicity in human BEAS2B cells to MIC50 for antifungal activity against Candida albicans ATCC 64124; assay type: cell-based; conditions: BEAS-2B cells, read-out: Selectivity Index
In short: (§4)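 Selectivity index is the EC50 against the mammalian line (A549 or BEAS-2B) divided by the MIC against the given fungal strain.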

[11] = Selectivity index, ratio of EC50 for toxicity in human A549 cells to MIC50 for antifungal activity against Candida albicans ATCC 64124; assay type: cell-based; conditions: read-out: Selectivity Index; in short: as §4
[12] = Selectivity index, ratio of EC50 for toxicity in human A549 cells to MIC50 for antifungal activity against ITC and FLC-susceptible Candida albicans ATCC MYA-2876; assay type: cell-based; conditions: read-out: Selectivity Index; in short: as §4
[13] = Selectivity index, ratio of EC50 for toxicity in human BEAS2B cells to MIC50 for antifungal activity against ITC and FLC-susceptible Candida albicans ATCC MYA-2876; assay type: cell-based; conditions: BEAS-2B cells, read-out: Selectivity Index
In short: (§5)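 Ratio of the compound's EC50 against BEAS-2B cells to its MIC against the named C. albicans strain. […] For C. albicans strains other than ATCC 10231, trailing growth meant MIC-2 was taken, meaning 50% growth inhibition.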

[14] = Selectivity index, ratio of EC50 for toxicity in human A549 cells to MIC50 for antifungal activity against ITC and FLC-resistant Candida albicans ATCC MYA-90819; assay type: cell-based; conditions: read-out: Selectivity Index; in short: as §4
[15] = Selectivity index, ratio of EC50 for toxicity in human BEAS2B cells to MIC50 for antifungal activity against ITC and FLC-resistant Candida albicans ATCC MYA-90819; assay type: cell-based; conditions: BEAS-2B cells, read-out: Selectivity Index; in short: as §5
[16] = Selectivity index, ratio of EC50 for toxicity in human BEAS2B cells to MIC50 for antifungal activity against ITC and FLC-susceptible Candida albicans ATCC MYA-2310; assay type: cell-based; conditions: BEAS-2B cells, read-out: Selectivity Index; in short: as §5
[17] = Selectivity index, ratio of EC50 for toxicity in human BEAS2B cells to MIC50 for antifungal activity against ITC and FLC-resistant Candida albicans ATCC 1237; assay type: cell-based; conditions: BEAS-2B cells, read-out: Selectivity Index; in short: as §4
[18] = Selectivity index, ratio of EC50 for toxicity in human A549 cells to MIC50 for antifungal activity against ITC and FLC-resistant Candida albicans ATCC MYA-1003; assay type: cell-based; conditions: read-out: Selectivity Index; in short: as §4
[19] = Selectivity index, ratio of EC50 for toxicity in human A549 cells to MIC50 for antifungal activity against Candida glabrata ATCC 2001; assay type: cell-based; conditions: read-out: Selectivity Index; in short: as §4
[20] = Selectivity index, ratio of […] for toxicity in human A549 cells to MIC50 for antifungal activity against Aspergillus flavus ATCC MYA-3631; assay type: cell-based; conditions: read-out: Selectivity Index
[21] = Selectivity index, ratio of […] for toxicity in human A549 cells to MIC50 for antifungal activity against Aspergillus nidulans ATCC 38163; assay type: cell-based; conditions: read-out: Selectivity Index
[22] = Selectivity index, ratio of […] for toxicity in human BEAS2B cells to MIC50 for antifungal activity against Aspergillus nidulans ATCC 38163; assay type: cell-based; conditions: BEAS-2B cells, read-out: Selectivity Index
[23] = Selectivity index, ratio of […] for toxicity in human A549 cells to MIC50 for antifungal activity against Aspergillus terreus ATCC MYA-3633; assay type: cell-based; conditions: read-out: Selectivity Index
[24] = Selectivity index, ratio of […] for toxicity in human BEAS2B cells to MIC50 for antifungal activity against Aspergillus terreus ATCC MYA-3633; assay type: cell-based; conditions: BEAS-2B cells, read-out: Selectivity Index
in vitro = conditions: mouse, mouse erythrocytes
[25] = Selectivity index, ratio of EC50 for toxicity in human A549 cells to MIC50 for antifungal activity against Candida krusei ATCC 6258
[26] = Selectivity index, ratio of EC50 for toxicity in human BEAS2B cells to MIC50 for antifungal activity against Candida krusei ATCC 6258; conditions: BEAS-2B cells

With `CCCCCC(O)(Cn1cncn1)c1ccccc1F` (stereo unspecified) the MIC50 (Candida albicans [1]) was 1.7 µM (≈ 0.471 µg/mL), the MIC50 (Candida albicans [2]) was 3.5 µM (≈ 0.971 µg/mL) and the MIC50 (Candida albicans [3]) was 14.1 µM (≈ 3.91 µg/mL). It also gave an MIC50 (Nakaseomyces glabratus) of 3.5 µM (≈ 0.971 µg/mL), an MIC (Pichia kudriavzevii) of 0.22 µM (≈ 0.061 µg/mL) and an MIC (Candida parapsilosis) of 0.43 µM (≈ 0.119 µg/mL). The MIC (Aspergillus flavus) was 28.1 µM (≈ 7.79 µg/mL), the MIC (Aspergillus nidulans) was 1.7 µM (≈ 0.471 µg/mL) and the EC50 at 24 h [4] was 37 µg/mL (≈ 133 µM). For the same molecule, the EC50 at 24 h [5] was > 31.3 µg/mL, the hemolysis at 1 h, 1.95 ug/ml [6] was 0% and the hemolysis at 1 h, 7.8 ug/ml [7] was 0%. The hemolysis at 1 h, 15.6 ug/ml [8] was 0%, the hemolysis at 1 h, 125 ug/ml [9] was 20.7% and the selectivity ratio [10] was 1. The selectivity ratio [11] was 1, the selectivity ratio [12] was 38 and the selectivity ratio [13] was 32. For the same molecule, the selectivity ratio [14] was 77, the selectivity ratio [15] was 65 and the selectivity ratio [16] was 32. The selectivity ratio [17] was 32, the selectivity ratio [18] was 9 and the selectivity ratio [19] was 38. It also gave a selectivity ratio [20] of 5, a selectivity ratio [21] of 77 and a selectivity ratio [22] of 65. For the same molecule, the selectivity ratio [23] was 9, the selectivity ratio [24] was 8 and the hemolysis at 1 h, 62.5 ug/ml (in vitro) was 0%. The selectivity ratio [25] was 617 and the selectivity ratio [26] was 522.

With `CCCC(O)(Cn1cncn1)c1ccc(Cl)cc1Cl` (stereo unspecified) the MIC50 (Candida albicans [1]) was 13 µM (≈ 3.9 µg/mL), the MIC50 (Candida albicans [2]) was 13 µM (≈ 3.9 µg/mL) and the MIC50 (Candida albicans [3]) was 3.2 µM (≈ 0.961 µg/mL). For the same molecule, the MIC50 (Nakaseomyces glabratus) was 13 µM (≈ 3.9 µg/mL), the MIC (Pichia kudriavzevii) was 0.2 µM (≈ 0.06 µg/mL) and the MIC (Candida parapsilosis) was < 0.1 µM. For the same molecule, the MIC (Aspergillus flavus) was 52 µM (≈ 15.6 µg/mL), the MIC (Aspergillus nidulans) was 6.5 µM (≈ 1.95 µg/mL) and the EC50 at 24 h [4] was > 31.3 µg/mL. The EC50 at 24 h [5] was > 31.3 µg/mL, the selectivity ratio [10] was 8 and the selectivity ratio [11] was 8. The selectivity ratio [12] was 16, the selectivity ratio [13] was 16 and the selectivity ratio [14] was 8. The selectivity ratio [15] was 8, the selectivity ratio [16] was 8 and the selectivity ratio [17] was 4. The selectivity ratio [18] was 32, the selectivity ratio [19] was 8 and the selectivity ratio [20] was 2. It also gave a selectivity ratio [21] of 16, a selectivity ratio [22] of 16 and a selectivity ratio [23] of 8. The selectivity ratio [24] was 8, the selectivity ratio [25] was 522 and the selectivity ratio [26] was 522.

`CCCCCC(O)(Cn1cncn1)c1ccc(Cl)cc1` (stereo unspecified) gave an MIC50 (Candida albicans [1]) of 6.6 µM (≈ 1.94 µg/mL), an MIC50 (Candida albicans [2]) of 53.1 µM (≈ 15.6 µg/mL) and an MIC50 (Candida albicans [3]) of 6.6 µM (≈ 1.94 µg/mL). For the same molecule, the MIC50 (Nakaseomyces glabratus) was 13.3 µM (≈ 3.91 µg/mL), the MIC (Pichia kudriavzevii) was 0.41 µM (≈ 0.12 µg/mL) and the MIC (Candida parapsilosis) was 0.2 µM (≈ 0.0588 µg/mL). The MIC (Aspergillus flavus) was > 106 µM, the MIC (Aspergillus nidulans) was 26.5 µM (≈ 7.79 µg/mL) and the EC50 at 24 h [4] was > 31.3 µg/mL. The EC50 at 24 h [5] was > 31.3 µg/mL, the selectivity ratio [10] was 4 and the selectivity ratio [11] was 4. The selectivity ratio [12] was 2, the selectivity ratio [13] was 2 and the selectivity ratio [14] was 16. The selectivity ratio [15] was 16, the selectivity ratio [16] was 2 and the selectivity ratio [17] was 8. For the same molecule, the selectivity ratio [18] was 16, the selectivity ratio [19] was 8 and the selectivity ratio [20] was 1. For the same molecule, the selectivity ratio [21] was 4, the selectivity ratio [22] was 4 and the selectivity ratio [23] was 1. The selectivity ratio [24] was 1, the selectivity ratio [25] was 261 and the selectivity ratio [26] was 261.
